# Measurements: ChEMBL document CHEMBL1137378, “Antibacterial agent discovery using thymidylate synthase biolibrary screening” (J Med Chem, 2006)
# What was measured:
# [1] = tested on: Enterococcus faecalis; assay: Antibacterial activity against Enterococcus faecalis ATCCC29212; assay type: functional
# Procedure, shortened: (§1)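 Wild-type strain panel (18 Gram-positive and Gram-negative strains). Bacteria grown in Mueller-Hinton broth at 37 °C for 24 h. Exponentially growing cultures diluted in sterile liquid medium to a final inoculum of about 1 × 10⁴ CFU/mL, then exposed to increasing compound concentrations. MIC taken as the lowest concentration with no evident bacterial growth.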
# [2] = tested on: Escherichia coli; assay: Antibacterial activity against Escherichia coli 256; assay type: functional; procedure, shortened: as §1
# [3] = tested on: Escherichia coli; assay: Antibacterial activity against Escherichia coli 292; assay type: functional; procedure, shortened: as §1
# [4] = tested on: Vero; assay: Cytotoxicity against Vero cells measured as percent of cell growth at 25 mg/L relative to control by MTT assay; assay type: functional, Chlorocebus sabaeus
# Procedure, shortened: (§2)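 VERO cells grown in MEM with 5% heat-inactivated (56 °C, 30 min) FCS, penicillin, streptomycin and L-glutamine. Cultures were watched for 2 days and live cells counted. Cells were then exposed to increasing compound concentrations; wells with cells only served as control. After 24 h, mitochondrial dehydrogenase activity was read by MTT. Trypan blue exclusion was also run.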
# [5] = tested on: Vero; assay: Cytotoxicity against Vero cells measured as percent of cell growth at 12.05 mg/L relative to control by MTT assay; assay type: functional, Chlorocebus sabaeus; procedure, shortened: as §2
# [6] = tested on: Vero; assay: Cytotoxicity against Vero cells measured as percent of cell growth at 6.25 mg/L relative to control by MTT assay; assay type: functional, Chlorocebus sabaeus; procedure, shortened: as §2
# [7] = tested on: Vero; assay: Cytotoxicity against Vero cells measured as percent of cell growth at 3.12 mg/L relative to control by MTT assay; assay type: functional, Chlorocebus sabaeus; procedure, shortened: as §2
# [8] = molecular target: T1, Dihydrofolate reductase (Homo sapiens, UniProt P00374); assay: Inhibition of human dihydrofolate reductase
# T1 sequence (P00374 whole entry): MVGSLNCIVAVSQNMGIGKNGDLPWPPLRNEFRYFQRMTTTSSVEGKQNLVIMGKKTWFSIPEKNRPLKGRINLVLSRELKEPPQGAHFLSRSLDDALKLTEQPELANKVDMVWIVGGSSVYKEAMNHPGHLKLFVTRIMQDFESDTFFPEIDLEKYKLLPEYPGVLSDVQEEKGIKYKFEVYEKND
# Procedure, shortened: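 Purified human DHFR assayed spectrophotometrically at 25 °C by the fall in A340 on DHF reduction. Ki from steady-state kinetics.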
# [9] = tested on: Listeria monocytogenes; assay: Antibacterial activity against Listeria monocytogenes 3; assay type: functional; procedure, shortened: as §1
# [10] = tested on: Listeria monocytogenes; assay: Antibacterial activity against Listeria monocytogenes 4; assay type: functional; procedure, shortened: as §1
# [11] = tested on: Listeria monocytogenes; assay: Antibacterial activity against Listeria monocytogenes 5; assay type: functional; procedure, shortened: as §1
# [12] = tested on: Listeria monocytogenes; assay: Antibacterial activity against Listeria monocytogenes 6; assay type: functional; procedure, shortened: as §1
# [13] = tested on: Listeria monocytogenes; assay: Antibacterial activity against Listeria monocytogenes 7; assay type: functional; procedure, shortened: as §1
# [14] = tested on: Listeria monocytogenes; assay: Antibacterial activity against Listeria monocytogenes 8; assay type: functional; procedure, shortened: as §1
# [15] = tested on: Listeria monocytogenes; assay: Antibacterial activity against Listeria monocytogenes ATCC 4428; assay type: functional; procedure, shortened: as §1
# [16] = tested on: Staphylococcus aureus; assay: Antibacterial activity against Staphylococcus aureus 341; assay type: functional; procedure, shortened: as §1
# [17] = tested on: Staphylococcus aureus; assay: Antibacterial activity against Staphylococcus aureus 343; assay type: functional; procedure, shortened: as §1
# [18] = tested on: Staphylococcus aureus; assay: Antibacterial activity against Staphylococcus aureus K28; assay type: functional; procedure, shortened: as §1
# [19] = tested on: Staphylococcus aureus; assay: Antibacterial activity against Staphylococcus aureus ATCC 29213; assay type: functional; procedure, shortened: as §1
# [20] = tested on: Staphylococcus haemolyticus; assay: Antibacterial activity against Staphylococcus haemolyticus ATCC 2997; assay type: functional; procedure, shortened: as §1
# [21] = tested on: Staphylococcus saprophyticus; assay: Antibacterial activity against Staphylococcus saprophyticus ATCC 15305; assay type: functional; procedure, shortened: as §1
# [22] = tested on: Citrobacter; assay: Antibacterial activity against Citrobacter 224; assay type: functional; procedure, shortened: as §1
# [23] = tested on: Streptococcus; assay: Antibacterial activity against Streptococcus 42; assay type: functional; procedure, shortened: as §1
# [24] = tested on: Vero; assay: Cytotoxicity against Vero cells measured as percent of cell growth at 50 mg/L relative to control by MTT assay; assay type: functional, Chlorocebus sabaeus; procedure, shortened: as §2
# [25] = tested on: Staphylococcus epidermidis; assay: Antibacterial activity against multiresistant Staphylococcus epidermidis 39; assay type: functional
# Procedure, shortened: (§3)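 Clinical multidrug-resistant isolates from hospitalized patients' blood or urine. Bacteria grown in Mueller-Hinton broth at 37 °C for 24 h. Exponential-phase cultures diluted in sterile liquid medium to a final inoculum of about 1 × 10⁴ CFU/mL, then exposed to increasing compound concentrations. Inhibitor stocks in DMSO. MIC (µg/mL) taken as the lowest concentration with no evident bacterial growth.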
# [26] = tested on: Staphylococcus epidermidis; assay: Antibacterial activity against multiresistant Staphylococcus epidermidis 42; assay type: functional
# [27] = tested on: Staphylococcus epidermidis; assay: Antibacterial activity against multiresistant Staphylococcus epidermidis 33; assay type: functional
# [28] = tested on: Vero; assay: Cytotoxicity against Vero cells measured as percent of cell growth at 1.56 mg/L relative to control by MTT assay; assay type: functional, Chlorocebus sabaeus; procedure, shortened: as §2
# [29] = tested on: Staphylococcus epidermidis; assay: Antibacterial activity against multiresistant Staphylococcus epidermidis 45; assay type: functional; procedure, shortened: as §3
# [30] = tested on: Staphylococcus epidermidis; assay: Antibacterial activity against multiresistant Staphylococcus epidermidis […]; assay type: functional
# [31] = tested on: Staphylococcus epidermidis; assay: Antibacterial activity against multiresistant Staphylococcus epidermidis 30; assay type: functional; procedure, shortened: as §3
# [32] = tested on: Staphylococcus epidermidis; assay: Antibacterial activity against multiresistant Staphylococcus epidermidis 32; assay type: functional; procedure, shortened: as §3
# [33] = tested on: Staphylococcus epidermidis; assay: Antibacterial activity against multiresistant Staphylococcus epidermidis 50; assay type: functional; procedure, shortened: as §3
# [34] = tested on: Staphylococcus epidermidis; assay: Antibacterial activity against multiresistant Staphylococcus epidermidis 21; assay type: functional; procedure, shortened: as §3
# [35] = tested on: Staphylococcus epidermidis; assay: Antibacterial activity against multiresistant Staphylococcus epidermidis 48; assay type: functional; procedure, shortened: as §3
# [36] = tested on: Staphylococcus epidermidis; assay: Antibacterial activity against multiresistant Staphylococcus epidermidis 36; assay type: functional; procedure, shortened: as §3
# [37] = tested on: Staphylococcus aureus; assay: Antibacterial activity against multiresistant Staphylococcus aureus 27; assay type: functional; procedure, shortened: as §3
# [38] = tested on: Staphylococcus aureus; assay: Antibacterial activity against multiresistant Staphylococcus aureus 15; assay type: functional; procedure, shortened: as §3
# [39] = tested on: Staphylococcus aureus; assay: Antibacterial activity against multiresistant Staphylococcus aureus 17; assay type: functional; procedure, shortened: as §3
# [40] = tested on: Staphylococcus haemolyticus; assay: Antibacterial activity against multiresistant Staphylococcus haemolyticus 51; assay type: functional; procedure, shortened: as §3
# [41] = tested on: Staphylococcus haemolyticus; assay: Antibacterial activity against multiresistant Staphylococcus haemolyticus 56; assay type: functional; procedure, shortened: as §3
# [42] = tested on: Enterococcus faecium; assay: Antibacterial activity against multiresistant Enterococcus faecium 52; assay type: functional; procedure, shortened: as §3
# [43] = tested on: Enterococcus faecium; assay: Antibacterial activity against multiresistant Enterococcus faecium 28; assay type: functional; procedure, shortened: as §3
# [44] = tested on: Enterococcus faecium; assay: Antibacterial activity against multiresistant Enterococcus faecium 57; assay type: functional; procedure, shortened: as §3
# [45] = tested on: Enterococcus faecium; assay: Antibacterial activity against multiresistant Enterococcus faecium 6; assay type: functional; procedure, shortened: as §3
# [46] = tested on: Enterococcus gallinarum; assay: Antibacterial activity against multiresistant Enterococcus gallinarum 37; assay type: functional; procedure, shortened: as §3
# [47] = tested on: Enterococcus gallinarum; assay: Antibacterial activity against multiresistant Enterococcus gallinarum 64; assay type: functional; procedure, shortened: as §3
# [48] = tested on: Staphylococcus aureus; assay: Antibacterial activity against multiresistant Staphylococcus aureus 9; assay type: functional; procedure, shortened: as §3
smiles,measurement,setting,value
O=C1OC(c2ccc(O)c(Cl)c2)(c2ccc(O)c(Cl)c2)c2cccc3cccc1c23,MIC,[1],10 µg/mL
same,MIC,[2],> 25 µg/mL
same,MIC,[3],> 25 µg/mL
same,Activity,[4],70%
same,Activity,[5],90%
same,Activity,[6],90%
same,Activity,[7],90%
same,Ki,[8],5.2 µM
same,MIC,[9],2.5 µg/mL
same,MIC,[10],10 µg/mL
same,MIC,[11],5 µg/mL
same,MIC,[12],10 µg/mL
same,MIC,[13],5 µg/mL
same,MIC,[14],5 µg/mL
same,MIC,[15],5 µg/mL
same,MIC,[16],5 µg/mL
same,MIC,[17],5 µg/mL
same,MIC,[18],> 25 µg/mL
same,MIC,[19],5 µg/mL
same,MIC,[20],2.5 µg/mL
same,MIC,[21],2.5 µg/mL
same,MIC,[22],> 25 µg/mL
same,MIC,[23],5 µg/mL
same,Activity,[24],58%
same,MIC,[25],2.5 µg/mL
same,MIC,[26],5 µg/mL
same,MIC,[27],> 65 µg/mL
same,Activity,[28],90%
same,MIC,[29],> 65 µg/mL
same,MIC,[30],> 65 µg/mL
same,MIC,[31],> 65 µg/mL
same,MIC,[32],> 65 µg/mL
same,MIC,[33],> 65 µg/mL
same,MIC,[34],> 65 µg/mL
same,MIC,[35],> 65 µg/mL
same,MIC,[36],> 65 µg/mL
same,MIC,[37],> 65 µg/mL
same,MIC,[38],> 65 µg/mL
same,MIC,[39],> 65 µg/mL
same,MIC,[40],> 65 µg/mL
same,MIC,[41],> 65 µg/mL
same,MIC,[42],> 65 µg/mL
same,MIC,[43],> 75 µg/mL
same,MIC,[44],10 µg/mL
same,MIC,[45],10 µg/mL
same,MIC,[46],10 µg/mL
same,MIC,[47],2.5 µg/mL
same,MIC,[48],> 65 µg/mL
